# Sampled rows, rich in hits. Any-hit rate of the full collection: about 3.5%.
# MrgX1 antagonist: blocks BAM8-22 activation of human MrgX1 receptor | MRGX1-HEK293 calcium flux, Fluo-4, BAM8-22 antagonism; stronger effect = lower value | actives 1.3% (n = 310,000) | Q96LB2 | AID 588676 | B-score at 10 µM;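 active means calcium-response B-score plate-corrected more than 3 library SD below zero, starting fluorescence within 5 deviations, no agonist response on first addition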;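 further: peak minus trough fluorescence over baseline after final BAM8-22 challenge near maximal dose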
# RGS4 pot: potentiators or activators of RGS4 | HEK293 M3R/inducible RGS4, carbachol calcium flux Fluo4; stronger effect = lower value | B-score at 10 µM | actives 0.92% (n = 310,000);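 active means B-score of the integrated calcium signal more than 4 SD below the library mean, with starting fluorescence not abnormally high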;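 further: negative B-score means reduced calcium response which marks RGS4 activation or potentiation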
#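 System – HEK293 FlpIn-TREx cells, stable M3R, doxycycline-inducible RGS4 · Reagent – ECmax carbachol challenge · Times – compound preincubation 20 min at room temperature before agonist · Technique – Fluo4 fluorescence kinetic imaging of calcium · Measure – B score of integrated Fluo4 ratio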
# MrgX1 agonist: agonists of human MrgX1 receptor | Q96LB2 | MrgX1-HEK293 cells, Fluo-4 calcium fluorescence, agonist mode; stronger effect = higher value | AID 588627 | B-score at 10 µM | actives 0.44% (n = 310,000);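 active means calcium response B-score plate-corrected fluorescence ratio at least 3 library SD, with starting fluorescence B-score inside 5 SD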
#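 times = overnight plating, then 30 min 37 °C plus 30 min room-temperature dye loading | assay system = stable human MrgX1 HEK293 cell line | input = fifteen thousand cells per well | signal = kinetic calcium dye fluorescence, Fluo-4 NW | dosing = compound delivered in addition one of three | read-out = B-scored fluorescence response ratio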
# RGS4 block: inhibitors of human RGS4 | P49798 | HEK293 M3R/RGS4 inducible, Fluo-4 calcium flux; stronger effect = higher value; triggered by carbachol at its EC20 | B-score at 10 µM | actives 0.45% (n = 310,000) | AID 463165;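 active means B-score, a plate-corrected calcium signal, over three deviations above library mean, with baseline fluorescence within five deviations of library mean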;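 further: RGS4 expression induced by doxycycline in cells with stable M3 receptor; B-score is computed from the integrated fluorescence ratio over baseline after carbachol; higher B-score means a larger calcium signal and so more RGS4 inhibition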
# Target sequence (P49798 whole entry, looked up): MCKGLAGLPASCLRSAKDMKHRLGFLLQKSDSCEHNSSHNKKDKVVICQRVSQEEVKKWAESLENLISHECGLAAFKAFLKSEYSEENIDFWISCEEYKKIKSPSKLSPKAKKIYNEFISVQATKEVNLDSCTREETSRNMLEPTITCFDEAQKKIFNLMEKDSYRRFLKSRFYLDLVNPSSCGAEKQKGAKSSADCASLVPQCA
# MrgX1 PAM: human MrgX1 positive allosteric modulation, primary screen. Q96LB2. MrgX1-HEK293, Fluo-4 calcium flux, FDSS; stronger effect = higher value. B-score at 10 µM. actives 0.63% (n = 310,000);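 active means plate-corrected calcium response at least 3 library SD above typical, normal starting fluorescence, not activating the receptor alone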;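 further: compound read alongside a low EC10 to EC30 dose of BAM8-22 agonist; peak minus trough fluorescence over baseline measured at the second addition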
# RGS4 act valid: RGS4 activation, validation assay; shares compounds with RGS4 pot; HEK293 M3R/RGS4 inducible, carbachol calcium flux Fluo4; inhibition, % at 10 µM; actives 89% (n = 1,100);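 active means inhibition above 3 SD of the buffer control wells, cut at about 41% in these data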;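 further: signal is the integrated peak-minus-minimum Fluo4 fluorescence over baseline ratio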
# M3R Ca counter: counter-screen for RGS4 activators: effect in non-induced cells | inhibition, % at 10 µM | HEK293 M3R non-induced RGS4, Fluo4 calcium flux; after carbachol challenge at its EC90 | AID 602283 | actives 82% (n = 1,100) | shares compounds with RGS4 pot;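 active means inhibition exceeding 3 SD of buffer-only control wells, cut at about 26% in these data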;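 further: percent drop in integrated peak-minus-baseline over baseline Fluo4 ratio after carbachol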
# Starred values were filed as active, the others as inactive; i = inactive; x = no result shown.
SMILES,MrgX1 antagonist,RGS4 pot,MrgX1 agonist,RGS4 block,MrgX1 PAM,RGS4 act valid,M3R Ca counter
Cn1c(SCC(=O)c2c(N)n(C)c(=O)n(C)c2=O)nnc1-c1ccccc1,i,i,i,i,i,x,x
COc1cccc(CNC(=O)CCC2CCCN(c3cc(C)nc(N4CCCC4)n3)C2)c1 (configuration not stated),i,-12*,i,i,i,92*,94*
COc1ccc(N(CC(=O)NC2CCCCC2)C(=O)c2ccc(C)s2)cc1OC,i,i,i,i,i,x,x
CCOc1ccc(C(=O)CCN2CCCCC2)cc1,i,i,i,i,i,x,x
O=C1c2cccc3cc([N+](=O)[O-])cc(c23)C(=O)N1CCN1CCCC1,x,i,x,i,x,x,x
Cn1cnnc1SCCC(=O)Nc1ccccc1,i,i,i,i,i,x,x
COc1ccc(C)cc1S(=O)(=O)N(CC(=O)N1CCCC1)c1ccc(C)cc1,i,i,i,i,i,x,x
COCCn1c(-c2ccc(Br)cc2)nc2oc3cc(OC)ccc3c(=O)c2c1=O,i,-8.3*,i,i,i,0,0
COc1ccc(CNC(=O)COc2cc(=O)n(C)c3ccccc23)cc1,i,i,i,i,i,x,x
CN1C(=O)c2ccc(C(=O)Nc3ccccc3O)cc2C1=O,i,i,i,i,i,x,x
COC(=O)c1cccc(Nc2nc(-c3cccnc3)nc3ccccc23)c1,i,-8.4*,i,i,i,42*,0
CCn1c(C)c(C(C)=O)c(N2CCN(c3ccccn3)CC2)nc1=S,i,i,i,i,i,x,x
Cc1cc(C)c(C)c(S(=O)(=O)NCCCn2ccnc2)c1C,i,i,i,i,i,x,x
C(=N\c1nc2ccccc2n1Cc1ccccc1)/c1cccs1,i,-9.8*,i,i,i,76*,41*
Cc1c(OCC(=O)N(C)C)ccc2c3c(c(=O)oc12)CCCCC3,i,-7.9*,i,i,i,64*,32*
CCOc1cccc(C(=O)NC(=S)Nc2ccc(N3CCN(CC)CC3)cc2)c1,i,-11*,i,i,i,92*,87*
COc1ccc(C(=O)NCc2nnc(SCC(=O)Nc3ccccc3OC)n2C)cc1,i,i,i,i,i,x,x
CCCCn1c2ccccc2c2nnc(SCCN3CCCCC3)nc21,x,-8.5*,x,i,x,92*,78*
Cc1sc(NC(=O)C2CSC3(C)CCC(=O)N23)nc1-c1ccc(F)cc1 (configuration not stated),i,i,i,i,i,x,x
COc1ccc(CCN2C(=O)c3[nH]nc(-c4ccccc4O)c3C2c2cccc(Cl)c2)cc1 (configuration not stated),i,i,i,i,i,x,x
Cc1cccc(/C=C/c2onc(C)c2S(=O)(=O)N2CCC(C(=O)NC(C)C)CC2)c1,i,i,i,i,i,x,x
Cc1ccc(/C=C/C(=O)c2ccc([N+](=O)[O-])o2)cc1,i,i,i,9.8*,i,x,x
Cc1nn2c3ccccc3n(CCN3CCCCC3)c2nc1=O,-6*,i,i,i,i,x,x
O=C(CSc1nnnn1-c1ccc(F)cc1)Nc1ccccc1F,i,i,i,i,i,x,x
O=C1C=C(N2CCCCCC2)C2(CCCCC2)O1,i,-8.4*,i,i,i,66*,0
O=C(NCCc1ccc(F)cc1)C(=O)NCC1CCCN1S(=O)(=O)c1ccccc1 (configuration not stated),i,-9.3*,i,i,i,90*,68*
COc1ccc(CC(=O)Nc2nc(-c3ccc(F)c(F)c3)cs2)cc1,i,-10*,i,i,i,92*,96*
CC1=NN(C(N)=S)C(=O)C1N=Nc1cccc2ccccc12 (configuration not stated),i,i,i,i,i,x,x

# Screens: PubChem BioAssay, Johns Hopkins Ion Channel Center
